Measured values reported in the EternaBench riboswitch data.

Tested on: MS2 coat protein
Test: apparent Kd, MS2 coat protein; higher = weaker binding; RNA-MaP array; FMN 200 µM where present
Outline: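 The titrant was SNAP-549-labelled MS2 coat protein, run from 0.7 or 1.5 nM in doubling steps to 3 µM. It was applied to designs transcribed by stalled E. coli RNA polymerase on Illumina sequencing-chip clusters, without ligand first and then with constant ligand, in 100 mM Tris-HCl pH 7.5, 80 mM KCl, 4 mM MgCl2, BSA, DTT, yeast tRNA and Tween-20. The apparent Kd is the median of filtered per-cluster binding-curve fits, with green signal normalised to red-channel RNA signal and control-cluster median Fmax.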

[1] = designed as: ON switch for flavin mononucleotide, no ligand
[2] = ligand present: flavin mononucleotide, designed as: ON switch for flavin mononucleotide
[3] = designed as: OFF switch for flavin mononucleotide, no ligand
[4] = ligand present: flavin mononucleotide, designed as: OFF switch for flavin mononucleotide

Sequence | apparent Kd [1] | apparent Kd [2] | apparent Kd [3] | apparent Kd [4]
GUAGCAUUAAUAGGAUAUUCAUACCGGAAACGGACAUGAGGAUCACCCAUGUGGCGAAAGCCUUGGGAGAAGGUAAUAUGCUAC | 821 nM | 240 nM | – | –
GUAGCAUUCUGAGGAUAUUCAUACCGGAAACGGACAUGAGGAUCACCCAUGUGGCGAAAGCCUAGGGAGAAGGCAGUAUGCUAC | 56.6 nM | 13.8 nM | – | –
GUAGCAUUGAGAGGAUAUCCAUACCGGAAACGGACAUGAGGAUCACCCAUGUGGCGAAAGCCAUGGGAGAAGGCUCUAUGUUAC | 11.1 nM | 4.96 nM | – | –
GUAGCAUUGUGAGGAUAUCCAUAUCCGAAAGGGACAUGAGGAUCACCCAUGUCGCGAAAGCGGUGGGAGAAGGCACUAUGCUAC | 4.31 nM | 4.03 nM | – | –
GUAGCUAUCGGAGGAUAUCCUCAGCGGAAACGCACAUGAGGAUCACCCAUGUAAAUAAAUAAUUUGGAGAAGGCCGAUAGCUAC | 292 nM | 18.6 nM | – | –
GUAGUGUAGUGAGGAUAUACGAGAUCGAUAGAUCGGCGAUCCAUAUAUACAUGAGGAUCACCCAUGUAGAAGGCACUUCACUAC | – | – | 7.5 nM | 91.5 nM
GUAGUGUAUGUAGGAUAUGUGAAGCAAAGCUUCACAGAAGGACAUGAGGAUCACCCAUGUAUUGCAGUCAGCAAUCUGACUGCU | – | – | 41 nM | 145 nM
GUAUGACAAAGUCAUACCGCUUUGACAUGAGGAUCACCCAUGUAGGAUAUAUUAAUCAAAGAUUAAUAGAAGGACAUGUUUCUU | – | – | 43.7 nM | 114 nM
GUAUGAGCGAUAGGAUAUACUGAGAUUGAAUGGGUAGAAGGAUCACUUGUGAGGAAGACAUGAGGAUCACCCAUGUCACGGGCC | 92.8 nM | 119 nM | – | –
GUAUGGGUAGAAGGACAUGAGGAUCACCCAUGUUGUGUGUCUAAGGAUAUUAGAGAAGAUUGACGUAAGAAGGUAGAUGUGUGG | – | – | 94.2 nM | 80.8 nM
GUCACUAGAGGAUAUACAAUGGUAUAUGAUCCUAGAGACAUACAUGAGGAUCACCCAUGUAGAAGGCUAGUAUU | – | – | 64.6 nM | 43.5 nM
GUCAGACGAGGAUAUAGAUUUAAGUACAUGAGGAUCACCCAUGUACACAUGUAUUUAGAUUUAGAAGGCGUCUGAC | – | – | 594 nM | 700 nM
GUCAGCUCGUGAGGAUAUACAACACUACUUCGGCAGUGUAUUAAGAUCACAUGAGGAUCACCCAUGUAGAAGGCACGAGCUGAU | – | – | 14 nM | 228 nM
GUCAGCUCGUGAGGAUAUACAACACUGCAUCGGCAGUGUAUUAAGAUCACAUGAGGAUCACCCAUGUAGAAGGCACGAGCUGAU | – | – | 13 nM | 246 nM
GUCAGCUCGUGAGGAUAUACAACACUGCUCCGGCAGUGUAUUAAGAUCACAUGAGGAUCACCCAUGUAGAAGGCACGAGCUGAU | – | – | 13.3 nM | 237 nM
GUCAGCUCGUGAGGAUAUACAACACUGCUUCGGCAGUGUAUUAAGAUCACAUGAGGAUCACCCAUGUAGAAGGCACGAGCAGAU | – | – | 13.4 nM | 258 nM
GUCAGCUCGUGAGGAUAUACAACACUGCUUCGGCAGUGUAUUAAGAUCACAUGAGGAUCACCCAUGUAGAAGGCACGAGUUGAU | – | – | 13.9 nM | 276 nM
GUCAGCUCGUGAGGAUAUACAUGUGCUGGAAACAGCAUUAAAUUUUUCACAUGAGGAUCACCCAUGUAGAAGGCACGAGCUGAU | – | – | 17.3 nM | 39.1 nM
GUCAGCUCGUGAGGAUAUACAUGUGCUGGAGACAGCAUUAAAUUUUUCACAUGAGGAUCACCCAUGUAGAAGGCACGAGCUGAU | – | – | 18.4 nM | 49.4 nM
GUCAGCUCGUGAGGAUAUACAUGUGCUGGAUACAGCACUAAUAGAAUCACAUGAGGAUCACCCAUGUAGAAGGCACGAGCUGAU | – | – | 17.6 nM | 39.4 nM
GUCAGCUCGUGAGGAUAUACAUGUGCUGGAUACAGCACUAUUGUGUUCACAUGAGGAUCACCCAUGUAGAAGGCACGAGCUGAU | – | – | 17.7 nM | 87.3 nM
GUCAGCUCUUGAGGAUAUACAACACUGCUUCGGCAGUGUAUUAAGAUCACAUGAGGAUCACCCAUGUAGAAGGCACGAGCUGAU | – | – | 13.2 nM | 170 nM
GUCCCGAGGGAGAAGGGCUAGAAGGUCCAGCUUAUGUGUGUUGCAACAUGAGGAUCACCCAUGUAGCAGGAUAUCCCUUGUACA | – | – | 18.1 nM | 39.6 nM
GUCCGGCGUGUAGGAUAUGGAUCCGAUUAGGAUCCAGAAGGACAUGAGGAUCACCCAUGUACAUGUAAACAGUCAUCACCGGAG | – | – | 9.11 nM | 58.9 nM
GUCCUACAUGAGGAUCACCCAUGUGAGGAUAUGUGGUUAGCUGCUAGGUAGUUAGUAUGCAGAAGGUACGUGAU | – | – | 40.4 nM | 41.9 nM
GUCCUCUCUGAGGAUAUUAUCCGGUCCGAUUGAUAAGAAGGCAGUACAUGAGGAUCACCCAUGUGGGUUGUCUG | – | – | 62.6 nM | 170 nM
GUCCUUAACGAGGAUAUCGGGCGGGUUUUUGUUUGAGAAGGUGUGACAUGAGGAUCACCCAUGUGGCGCGUGGG | – | – | 318 nM | 258 nM
GUCGAGUGAGGAUAUUGAAUCGGUGGCAGACCACACGAGCUCGAGAAGGCACAUGAGGAUCACCCAUGUGGGUC | – | – | 28.1 nM | 41.6 nM

Sequence | apparent Kd [1] | apparent Kd [2] | apparent Kd [3] | apparent Kd [4]
GUCGGAAACGACAAAAGUACCGGAGCAGAAGGCAUGUCAUAAGACAUGAGGAUCACCCAUGUGCAUGAGGAUAUGCUCCGGUAC | 5.45 nM | 4.68 nM | – | –
GUCGGAAACGACAAAAGUAGCAUACGAGAAGGCUGAUCCACGACAUGAGGAUCACCCAUGUAGUUAGAGGAUAUUGGAUGCUAC | 61.6 nM | 12.9 nM | – | –
GUCGGAAACGACAAAAGUAGCAUAGGAGAAGGCAUGUCAUAAGACAUGAGGAUCACCCAUGUCCGUGAGGAUAUCCUAUGCUAC | 8.14 nM | 6.15 nM | – | –
GUCGGAAACGACAAUGAUAGGACUGAGGAUAUACAUAAGUUAGUCCAUACAUGAGGAUCACCCAUGUAGAAGGCAGUCCUAUCU | – | – | 7.78 nM | 33.4 nM
GUCGUGUGAGGAUAUGGAUAGUAGCAGUGGCGGUCGGCGACCUAGAAGGCACAUGAGGAUCACCCAUGUAAGAG | – | – | 40.6 nM | 37.8 nM
GUCUUGAUAGGAUAUACAUGAGGAUCACCCAUGUCCCACCCGUUACCUCUGGCCCUAUGUAGAAGGAUCGUCUG | – | – | 50.2 nM | 45.6 nM
GUCUUGUCAGGAUAUCUUACAUAACAAUCGUAGUUACAAUUGGAGAAGGGACAUGAGGAUCACCCAUGUUAGCG | – | – | 32.9 nM | 36 nM
GUGAACAUGAGGAUCACCCAUGUAGCUCACUGCCAGUGGCUACAGGAUAUAGCACUCCGAAGGUGCUAGAAGGGUGGCCUAGAA | 92.8 nM | 22.1 nM | – | –
GUGAAGGUAGGAUAUACGAUAAUAUAGGGUAGAUAUAUAACACAUGAGGAUCACCCAUGUAGAAGGACCAAGUG | – | – | 46.3 nM | 110 nM
GUGACGAAUGUAGGAUAUGCUGAGGAAUACUCAGCAGAAGGACAUGAGGAUCACCCAUGUAAUCCUAAUAAUAAAUAACGUCAC | – | – | 13 nM | 18.3 nM
GUGAGGUCAGGAUAUGCAUGGCGGGACUUGCGUCGUGGCGUGGAGAAGGGACAUGAGGAUCACCCAUGUGGAGG | – | – | 115 nM | 95 nM
GUGAGUGAUAGAGGAUAUAUAGAGAGAGAGAGAAUAGAAGGCUAAACAUACAUGAACAUGAGGAUCACCCAUGUCACCCAUGUU | 37.6 nM | 42.2 nM | – | –
GUGCAGGUAGGAUAUCCACCGGCAAACAUGAGGAUCACCCAUGUGACGCUCCCUUGUCUUGGAGAAGGGCCGGCAU | – | – | 33.1 nM | 27.5 nM
GUGCAUACGUGAGGAUAUGUAUUAGCUCGUGGUACAGAAGGCAUGUCUGAUGACAUGAGGAUCACCCAUGUUGGCACAGUGCGC | 48.2 nM | 27.6 nM | – | –
GUGCGGUAGGAGAAGGACGGAGGCUUCUUUACAUACAUGAGGAUCACCCAUGUAGGAUAUCCUACCUCACGCGGCCUCCUUCUG | – | – | 5.4 nM | 5.5 nM
GUGCGGUAGGAGAAGGACGGAGGCUUCUUUUCAUACAUGAGGAUCACCCAUGUAGGAUAUCCUACCUCACGCGGCCUACUACUG | – | – | 8.36 nM | 7.7 nM
GUGCGGUCAGGAUAUGCAUGGCGGGACUUGCGUCGUGGCGUGGAGAAGGGACAUGAGGAUCACCCAUGUGGAGU | – | – | 76.6 nM | 45.3 nM
GUGCGUGGCUAGGAUAUUGAGGAGUUUAGUCAGCGAGAAGGAGCCACAUGAGGAUCACCCAUGUGGUGAAGCUC | – | – | 18.6 nM | 68.6 nM
GUGCUCGUGUGAGGAUAUGCCGCCGUUUCGGCUGCAGAAGGUGCUACGUUACAUGAGGAUCACCCAUGUCUCUGUUGUUUCGUG | 21 nM | 21.4 nM | – | –
GUGCUUGUCGAAGGAUAUGGUUACAUGAGGAUCACCCAUGUUAUGCUUGGUUACUUGUUUAGUUUCCAGAAGGUCGAUUAGUUG | – | – | 53.4 nM | 163 nM
GUGGCCCAGGCACAGGAUAUGUUUCUCGUAACAUGAGGAUCACCCAUGUGCCUAUGAGAUUUUUUGCAGAAGGGUGCACGCCACG | 229 nM | 18.1 nM | – | –
GUGGCUUAUGAGAAGGCGAUCAUGAAACAUGAUCGAGGAUAUCAUGUAAACAUGAGGAUCACCCAUGUAUGGGUAUUAUGCUAC | 291 nM | 53.9 nM | – | –
GUGGGAAUCACAGGAUAUACAUGCGCCGCUUCGUUCUACAUGAGGAUCACCCAUGUGUGGUCCGUGUAGAAGGGUGUUUGUUAC | 31 nM | 10.8 nM | – | –
GUGGUCAGACAUGAGGAUCACCCAUGUGGAAUAAAUAAGGAACAGGAUAUCUAAUAUAGGAUAUAAGAGAAGGGUUGGUUGGUG | 81.7 nM | 93.6 nM | – | –
GUGGUGCAUAUACGUGGAUGUACAUGAGGAUCACCCAUGUAAGAGGAUAUGCGGAUACUAGCUCAGCAGAAGGCUUACAAAUAA | – | – | 16.1 nM | 73.8 nM
GUGGUGCAUAUACGUGGAUGUACAUGAGGAUCACCCAUGUAAGAGGAUAUGCGGAUACUAGCUCAGCAGAAGGCUUACAAAUGC | – | – | 9.75 nM | 27.5 nM
GUGUACAGAGGAUAUACGGGAGCAUGGAAACAUGCAACCUCACAUGAGGAUCACCCAUGUAGAAGGCUGUACAC | – | – | 162 nM | 243 nM
